From ChEMBL document CHEMBL4145567, “Natural Stilbenoids Have Anti-Inflammatory Properties in Vivo and Down-Regulate the Production of Inflammatory Mediators NO, IL6, and MCP1 Possibly in a PI3K/Akt-Dependent Manner” (J Nat Prod, 2018)
Active and inactive are the calls of the source. The rule behind the calls is not given here.

Columns and labels:
J774 [1] = assay: Antiinflammatory activity in mouse J774 cells assessed as reduction in LPS-induced nitric oxide production after 24 hrs by Griess assay; type: functional, cell-based; conditions: for IC50: J774, 24 h
Summary of the method: (§1)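 Confluent J774 macrophages (72 h growth, DMEM/10% FBS) were treated with LPS 10 ng/mL plus increasing compound concentrations for 24 h. NO production was followed as nitrite accumulated in the medium, measured by Griess test. The half-maximal inhibitory concentration was derived from the concentration series; n = 4.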

J774 [2] = assay: Inhibition of PI3K/Akt in mouse J774 cells assessed as reduction in LPS-induced Akt phosphorylation at Ser473 after 4 hrs by Western blot analysis; type: cell-based
Summary of the method: (§2)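 J774 macrophages were exposed to LPS (10 ng/mL) for 4 h with increasing compound concentrations, then lysed on ice in Tris/EDTA/Triton buffer with protease and phosphatase inhibitors. Lysate protein (20 μg) was Western blotted with an antibody against Akt phospho-S473. Chemiluminescence was quantified; mean + SEM, n = 4.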

J774 [3] = assay: Antiinflammatory activity in mouse J774 cells assessed as reduction in LPS-induced MCP1 expression after 24 hrs by ELISA; type: functional, cell-based; conditions: for IC50: J774, 24 h
Summary of the method: (§3)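 J774 macrophages were grown 72 h to confluence in DMEM with 10% heat-inactivated FBS. Cells were stimulated with LPS (10 ng/mL) with increasing compound concentrations for 24 h. IL6 or MCP1 in the collected medium was measured by ELISA. Concentration giving 50% inhibition was taken from the concentration series; mean + SEM, n = 4.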

J774 [4] = assay: Antiinflammatory activity in mouse J774 cells assessed as reduction in LPS-induced IL6 expression after 24 hrs by ELISA; type: functional, cell-based; conditions: for IC50: J774, 24 h; summary of the method: as §3
J774 [5] = assay: Inhibition of PI3K/Akt in mouse J774 cells assessed as reduction in LPS-induced Akt phosphorylation at Ser473 at 30 uM after 4 hrs by Western blot analysis; type: cell-based; summary of the method: as §2
J774 [6] = assay: Antiinflammatory activity in mouse J774 cells assessed as reduction in LPS-induced nitric oxide production at 30 uM after 24 hrs by Griess assay; type: functional, cell-based; summary of the method: as §1
J774 [7] = assay: Inhibition of PI3K/Akt in mouse J774 cells assessed as reduction in LPS-induced Akt phosphorylation at Ser473 at 100 uM after 4 hrs by Western blot analysis; type: cell-based; summary of the method: as §2
J774 [8] = assay: Antiinflammatory activity in mouse J774 cells assessed as reduction in LPS-induced MCP1 expression at 30 uM after 24 hrs by ELISA; type: functional, cell-based; summary of the method: as §3
J774 [9] = assay: Antiinflammatory activity in mouse J774 cells assessed as reduction in LPS-induced IL6 expression at 30 uM after 24 hrs by ELISA; type: functional, cell-based; summary of the method: as §3
Mus musculus [10] = assay: Antiinflammatory activity in carrageenan induced C57BL/6 mouse model of inflammation assessed as reduction in paw edema at 2 mg/kg, ip pretreated for 1 to 2 hrs followed by carrageenan challenge measured after 3 to 6 hrs by plethysmometer; type: functional, organism-based
Summary of the method: (§4)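 Mice got compound i.p. in 10% DMSO in PBS (pH 7.4) before carrageenan. Under i.p. medetomidine (0.5 mg/kg) plus ketamine (75 mg/kg), one hindpaw received 50 μL intradermal 1.5% w/v λ-carrageenan in saline, and the contralateral paw got saline. Paw volume was measured by plethysmometer before and 3 and 6 h after. Edema = carrageenan-paw minus saline-paw volume change; n = 6–7/group.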

Mus musculus [11] = assay: Antiinflammatory activity in carrageenan induced C57BL/6 mouse model of inflammation assessed as reduction in MCP1 expression in hind paw at 2 mg/kg, ip pretreated for 1 to 2 hrs followed by carrageenan challenge measured after 6 hrs by ELISA; type: functional, organism-based
Summary of the method: (§5)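 Compound was given i.p. in 10% DMSO/PBS (pH 7.4) before intradermal 1.5% w/v λ-carrageenan (50 μL) into one hindpaw under anesthesia; the contralateral paw got saline. At 6 h, paw tissue was collected into 50 mM Tris pH 7.4, 150 mM NaCl with protease/phosphatase inhibitors, minced and centrifuged (10000g, 10 min). Supernatant cytokine was read by ELISA; n = 6–7/group.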

Mus musculus [12] = assay: Antiinflammatory activity in carrageenan induced C57BL/6 mouse model of inflammation assessed as reduction in IL6 expression in hind paw at 2 mg/kg, ip pretreated for 1 to 2 hrs followed by carrageenan challenge measured after 6 hrs by ELISA; type: functional, organism-based; summary of the method: as §5
J774 [13] = assay: Inhibition of PI3K/Akt in mouse J774 cells assessed as reduction in LPS-induced Akt phosphorylation at Ser473 at 10 uM after 4 hrs by Western blot analysis; type: cell-based; summary of the method: as §2
Mus musculus [14] = assay: Antiinflammatory activity in carrageenan induced C57BL/6 mouse model of inflammation assessed as reduction in IL6 expression in hind paw at 15 mg/kg, ip pretreated for 1 to 2 hrs followed by carrageenan challenge measured after 6 hrs by ELISA; type: functional, organism-based; summary of the method: as §5
Mus musculus [15] = assay: Antiinflammatory activity in carrageenan induced C57BL/6 mouse model of inflammation assessed as reduction in MCP1 expression in hind paw at 15 mg/kg, ip pretreated for 1 to 2 hrs followed by carrageenan challenge measured after 6 hrs by ELISA; type: functional, organism-based; summary of the method: as §5
Mus musculus [16] = assay: Antiinflammatory activity in carrageenan induced C57BL/6 mouse model of inflammation assessed as reduction in paw edema at 15 mg/kg, ip pretreated for 1 to 2 hrs followed by carrageenan challenge measured after 3 to 6 hrs by plethysmometer; type: functional, organism-based; summary of the method: as §4
Mus musculus [17] = assay: Antiinflammatory activity in carrageenan induced C57BL/6 mouse model of inflammation assessed as reduction in MCP1 expression in hind paw at 30 mg/kg, ip pretreated for 1 to 2 hrs followed by carrageenan challenge measured after 6 hrs by ELISA; type: functional, organism-based; summary of the method: as §5
Mus musculus [18] = assay: Antiinflammatory activity in carrageenan induced C57BL/6 mouse model of inflammation assessed as reduction in paw edema at 30 mg/kg, ip pretreated for 1 to 2 hrs followed by carrageenan challenge measured after 3 to 6 hrs by plethysmometer; type: functional, organism-based; summary of the method: as §4
Mus musculus [19] = assay: Antiinflammatory activity in carrageenan induced C57BL/6 mouse model of inflammation assessed as reduction in IL6 expression in hind paw at 30 mg/kg, ip pretreated for 1 to 2 hrs followed by carrageenan challenge measured after 6 hrs by ELISA; type: functional, organism-based; summary of the method: as §5

Structure (SMILES) | Activity (J774 [1]) | IC50 (J774 [1]) [µM] | inhibition (J774 [2]) | Activity (J774 [3]) | IC50 (J774 [3]) [µM] | Activity (J774 [4]) | IC50 (J774 [4]) [µM] | inhibition (J774 [5]) | also measured
COc1ccc(/C=C/c2cc(O)cc(O)c2)cc1O | Dose-dependent effect | 103 | Dose-dependent effect | Dose-dependent effect | 19.4 | Dose-dependent effect | 99.1 |  | 
C=CCOc1cc(O)cc(/C=C/c2ccccc2)c1 |  |  |  |  |  |  |  | Active | 
CC(C)(C)Oc1cc(O)cc(/C=C/c2ccccc2)c1 |  |  |  |  |  |  |  | inactive | 
CCCOc1cc(O)cc(/C=C/c2ccccc2)c1 |  |  |  |  |  |  |  | inactive | 
CCOc1cc(O)cc(/C=C/c2ccccc2)c1 |  |  |  |  |  |  |  | Active | 
COc1ccc(/C=C/c2cc(O)cc(O[C@@H]3O[C@H](CO)[C@@H](O)[C@H](O)[C@H]3O)c2)cc1O |  |  |  |  |  |  |  |  | Activity (J774 [6]): inactive; inhibition (J774 [7]): inactive; Activity (J774 [8]): inactive; Activity (J774 [9]): inactive
C[C@@H]1C[C@H]2[C@@H]3CCC4=CC(=O)C=C[C@]4(C)[C@@]3(F)[C@@H](O)C[C@]2(C)[C@@]1(O)C(=O)CO |  |  |  |  |  |  |  |  | Activity (Mus musculus [10]): Active; Activity (Mus musculus [11]): Active; Activity (Mus musculus [12]): Active
OC[C@H]1O[C@@H](Oc2cc(O)cc(/C=C/c3ccc(O)c(O)c3)c2)[C@H](O)[C@@H](O)[C@@H]1O |  |  |  |  |  |  |  |  | Activity (J774 [6]): inactive; inhibition (J774 [7]): inactive; Activity (J774 [8]): inactive; Activity (J774 [9]): inactive
Oc1cc(/C=C/c2ccccc2)cc(OCc2ccccc2)c1 |  |  |  |  |  |  |  | inactive | 
O=c1cc(N2CCOCC2)oc2c(-c3ccccc3)cccc12 [LY-294002] |  | 8.9 |  |  | 3.7 |  | 5.1 |  | inhibition (J774 [13]): Active; Activity (Mus musculus [14]): Active; Activity (Mus musculus [15]): Active; Activity (Mus musculus [16]): Active
Oc1cc(O)cc(/C=C/c2ccc(O)c(O)c2)c1 [PICEATANNOL] | Dose-dependent effect | 2.6 | Dose-dependent effect | Dose-dependent effect | 4 | Dose-dependent effect | 13 |  | Activity (Mus musculus [17]): Active; Activity (Mus musculus [18]): Active; Activity (Mus musculus [19]): Active
COc1cc(O)cc(/C=C/c2ccccc2)c1 [PINOSYLVIN METHYL ETHER] | Dose-dependent effect | 37 | Dose-dependent effect | Dose-dependent effect | 23.7 | Dose-dependent effect | 30.2 |  | 
Oc1cc(O)cc(/C=C/c2ccccc2)c1 [PINOSYLVIN] | Dose-dependent effect | 16.6 | Dose-dependent effect | Dose-dependent effect | 38.7 | Dose-dependent effect | 32.1 |  | Activity (Mus musculus [17]): Active; Activity (Mus musculus [18]): Active; Activity (Mus musculus [19]): Active
COc1cc(/C=C/c2ccc(O)cc2)cc(OC)c1 [PTEROSTILBENE] | Dose-dependent effect | 16.7 | Dose-dependent effect | Dose-dependent effect | 10.5 | Dose-dependent effect | 8.7 |  | Activity (Mus musculus [17]): Active; Activity (Mus musculus [18]): Active; Activity (Mus musculus [19]): Active
Oc1ccc(/C=C/c2cc(O)cc(O)c2)cc1 [RESVERATROL] | Dose-dependent effect | 12.2 | Dose-dependent effect | Dose-dependent effect | 13.6 | Dose-dependent effect | 6.8 |  | 
